In ChEMBL document CHEMBL1148815, “New series of antiprion compounds: pyrazolone derivatives have the potent activity of inhibiting protease-resistant prion protein accumulation” (J Med Chem, 2007):

Key:
[1] = Cytotoxicity against human NB69 cells by MTT assay; type: cell-based; conditions: read-out: LD50 (the source's name)
[2] = Cytotoxicity against mouse F3 cells by MTT assay; type: cell-based; conditions: n2a #58 f3
ScN2a [3] = assay: Cytotoxicity against mouse ScN2a cells by MTT assay; type: cell-based
ScN2a [4] = assay: Antiprion activity in ScN2a cells assessed as inhibition of protease-resistant prion protein accumulation; type: functional, cell-based; conditions: Mus musculus
In short: (§1)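 Mouse N2a cells carrying RML scrapie (ScN2a) or N2a#58 cells carrying Fukuoka-1 (F3), grown in Opti-MEM with 10% FBS. Compound added at passage (10% confluency), cells grown to confluence over 3–4 days, then lysed. Lysates digested with 10 µg/mL proteinase K for 30 min at 37 °C. PrP-res detected by SDS-PAGE/immunoblot with SAF83. IC50 is the concentration halving PrP-res relative to control.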

[5] = Antiprion activity in F3 cells assessed as inhibition of protease-resistant prion protein accumulation; type: functional, cell-based; conditions: Mus musculus, N2a #58 F3; in short: as §1
[6] = Hydroxy radical scavenging activity by ESR spin-trapping method; type: functional
In short: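 A mixture of 25 mM H2O2, 25 mM DMPO and compound was UV-irradiated. Hydroxyl radical scavenging was expressed as IC50.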

[7] = Superoxide dismutase like activity assessed as inhibition of WST1 tetrazolium formation at 1 mM in presence of 2 mM Cu(II); type: functional; parameters: scale not given: the % may be the effect or the level left
[8] = Superoxide dismutase like activity assessed as inhibition of WST1 tetrazolium formation at 1 mM; type: functional; parameters: scale not given: the % may be the effect or the level left
In short: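 Xanthine-based photometric kit assay with WST-1 tetrazolium salt. Compound was tested at 1 mM.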

Row | Structure (SMILES) | CC50 [1] [nM] | Activity [2] [nM] | Activity (ScN2a [3]) [nM] | IC50 (ScN2a [4]) [nM] | IC50 [5] [nM] | IC50 [6] [nM] | Activity [7] [%] | Activity [8] [%]
1 | O=C1CC(c2ccccc2)=NN1c1ccccc1 | > 1000 | > 100 | > 100 |  |  |  |  | 
2 | O=C1CC(Cc2ccccc2)=NN1c1ccccc1 | > 300 | > 1000 | > 1000 |  |  |  |  | 
3 | CC1=NN(C2CCCCC2)C(=O)C1 | > 1000 | > 1000 | > 1000 | 13 | 25 |  |  | 
4 | CC1=NN(c2ccccc2)C(=O)C1c1ccccc1 (stereo not drawn) | > 1000 | > 100 | > 100 | 40 | 1 | 790 |  | 
5 | CC1=NN(c2ccccc2)C(=O)C1C(=O)c1ccccc1 (stereo not drawn) | > 1000 | > 1000 | > 1000 | 6 | 1000 | 610 |  | 
6 | O=C(Nc1ccccc1)C1=NN(c2ccccc2)C(=O)C1 | > 1000 | > 1000 | > 1000 | 398 | 1580 |  |  | 
7 | C=CC1CN2CC[C@H]1C[C@H]2[C@H](O)c1ccnc2ccc(OC)cc12 (single isomer, unassigned) [QUININE] |  |  |  | 10000 |  |  |  | 
8 | COc1ccc(C2=NN(c3ccccc3)C(=O)C2)cc1 | > 1000 | > 100 | > 100 |  |  |  |  | 
9 | O=C(NC1=NN(c2ccccc2)C(=O)C1)Oc1ccccc1 |  | > 1000 | > 1000 |  |  | 380 | 11.6 | 5.6
10 | COC(=O)NC1=NN(c2ccccc2)C(=O)C1 | > 1000 | > 1000 | > 1000 | 6 | 501 |  |  | 
11 | O=C(NC1=NN(c2ccccc2)C(=O)C1)c1ccccc1 | > 1000 | > 1000 | > 1000 | 2000 | 1260 | 220 | 3.2 | 9.2
12 | CC1=NN(c2ccccc2)C(=O)C1CC(C)C (stereo not drawn) | > 1000 | > 1000 | > 1000 |  | 16 |  |  | 
13 | CC1=NN(c2ccccc2)C(=O)C1 [EDARAVONE] |  |  |  | > 1000 |  | 250 | 5.7 | 0.6
14 | CC1=NN(c2ccccc2)C(=O)C1c1ccccn1 (stereo not drawn) | > 1000 | > 1000 | > 1000 | 79 | 631 |  |  | 
15 | COc1ccc(N2N=C(C)CC2=O)cc1 | > 1000 | > 100 | > 100 |  |  |  |  | 
16 | O=C(NC1=NN(c2ccccc2)C(=O)C1)NC1CCCC1 | > 1000 | > 1000 | > 1000 | 126 | 158 |  |  | 
17 | CC1=NN(c2ccc(Cl)cc2)C(=O)C1 | > 1000 | > 100 | > 100 | 0.5 |  |  |  | 
18 | O=C1CC(C(F)(F)F)=NN1c1ccccc1 | > 1000 | > 1000 | > 1000 | 398 | 631 | 810 | 7.4 | 13.4
19 | C=C(C)C1=NN(c2ccccc2)C(=O)C1 | > 1000 | > 1000 | > 1000 | 158 | 794 |  |  | 
20 | C=C[C@H]1CN2CC[C@H]1C[C@@H]2[C@@H](O)c1ccnc2ccc(OC)cc12 [QUINIDINE] |  |  |  | 5000 |  |  |  | 
21 | O=C1CC(c2ccc([N+](=O)[O-])cc2)=NN1c1ccccc1 | > 1000 | > 1000 | > 1000 | 3 | 3 | 90 | 11.9 | 1.8
22 | CC1=NN(c2ccccc2)C(=O)C1C1CC1 (stereo not drawn) | > 1000 | > 1000 | > 1000 |  |  | 720 | 35.4 | 15.9
